How the values were obtained:
[1] = substrate: CN(Cc1ccccc1)C(=O)CC(=O)Oc1cccc(C(=O)O)c1; test: (§1) Activity at Enterobacter cloacae P99 beta-lactamase by spectrophotometry
Method in brief: (§2)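 Steady-state kinetics in 100 mM MOPS, pH 7.5, 25 °C. Substrate stocks were made in DMSO and diluted into buffer to a final DMSO below 5%. Initial rates of enzyme-catalysed turnover were followed spectrophotometrically. Steady-state parameters were derived from these initial rates. Buffer hydrolysis of the substrates was measured separately as pseudo-first-order rate constants.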

[2] = substrate: CO[C@@H](C(=O)NCc1ccccc1)C(=O)Oc1cccc(C(=O)O)c1; test: as §1; method in brief: as §2
[3] = substrate: CO[C@H](C(=O)NCc1ccccc1)C(=O)Oc1cccc(C(=O)O)c1; test: as §1; method in brief: as §2
[4] = substrate: C[C@@H](C(=O)NCc1ccccc1)C(=O)Oc1cccc(C(=O)O)c1; test: as §1; method in brief: as §2
[5] = substrate: C[C@H](C(=O)NCc1ccccc1)C(=O)Oc1cccc(C(=O)O)c1; test: as §1; method in brief: as §2
[6] = substrate: O=C(CC(=O)N(Cc1ccccc1)Cc1ccccc1)Oc1cccc(C(=O)O)c1; test: as §1; method in brief: as §2
[7] = substrate: O=C(CC(=O)Oc1cccc(C(=O)O)c1)NCc1ccccc1; test: as §1; method in brief: as §2
[8] = substrate: O=C(O)c1cccc(OC(=O)C(Cc2ccccc2)C(=O)NCc2ccccc2)c1; test: as §1; method in brief: as §2
[9] = substrate: O=C(O)c1cccc(OC(=O)C2CCN(Cc3ccccc3)C2=O)c1; test: as §1; method in brief: as §2
[10] = substrate: O=C(O)c1cccc(OC(=O)C2Cc3ccccc3N(Cc3ccccc3)C2=O)c1; test: as §1; method in brief: as §2
[11] = substrate: CN(Cc1ccccc1)C(=O)CC(=O)Oc1cccc(C(=O)O)c1; test: (§3) Ratio of Kcat to Km for Enterobacter cloacae P99 beta-lactamase; method in brief: as §2
[12] = substrate: CO[C@@H](C(=O)NCc1ccccc1)C(=O)Oc1cccc(C(=O)O)c1; test: as §3; method in brief: as §2
[13] = substrate: CO[C@H](C(=O)NCc1ccccc1)C(=O)Oc1cccc(C(=O)O)c1; test: as §3; method in brief: as §2
[14] = substrate: C[C@@H](C(=O)NCc1ccccc1)C(=O)Oc1cccc(C(=O)O)c1; test: as §3; method in brief: as §2
[15] = substrate: C[C@H](C(=O)NCc1ccccc1)C(=O)Oc1cccc(C(=O)O)c1; test: as §3; method in brief: as §2
[16] = substrate: O=C(CC(=O)N(Cc1ccccc1)Cc1ccccc1)Oc1cccc(C(=O)O)c1; test: as §3; method in brief: as §2
[17] = substrate: O=C(CC(=O)Oc1cccc(C(=O)O)c1)NCc1ccccc1; test: as §3; method in brief: as §2
[18] = substrate: O=C(O)c1cccc(OC(=O)C(Cc2ccccc2)C(=O)NCc2ccccc2)c1; test: as §3; method in brief: as §2
[19] = substrate: O=C(O)c1cccc(OC(=O)C2CCN(Cc3ccccc3)C2=O)c1; test: as §3; method in brief: as §2
[20] = substrate: O=C(O)c1cccc(OC(=O)C2Cc3ccccc3N(Cc3ccccc3)C2=O)c1; test: as §3; method in brief: as §2
[21] = compound: O=C(CP(=O)(O)Oc1cccc(C(=O)O)c1)NCc1ccccc1; test: Inhibition of Enterobacter cloacae P99 beta-lactamase assessed as inhibition of cephalothin turnover by spectrophotometry
Method in brief: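 Initial rates of 200 μM cephalothin hydrolysis were measured spectrophotometrically in 100 mM MOPS, pH 7.5, at 25 °C. Compounds were added from DMSO stocks, with final DMSO below 5%.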

[22] = substrate: CO[C@@H](C(=O)NCc1ccccc1)C(=O)Oc1cccc(C(=O)O)c1; test: (§4) Activity at Streptomyces R61 DD-peptidase by spectrophotometry; details: Streptomyces sp. R61; method in brief: as §2
[23] = substrate: C[C@@H](C(=O)NCc1ccccc1)C(=O)Oc1cccc(C(=O)O)c1; test: as §4; details: Streptomyces sp. R61; method in brief: as §2
[24] = substrate: C[C@H](C(=O)NCc1ccccc1)C(=O)Oc1cccc(C(=O)O)c1; test: as §4; details: Streptomyces sp. R61; method in brief: as §2
[25] = substrate: O=C(CC(=O)Oc1cccc(C(=O)O)c1)NCc1ccccc1; test: as §4; details: Streptomyces sp. R61; method in brief: as §2
[26] = substrate: O=C(O)c1cccc(OC(=O)C2CCN(Cc3ccccc3)C2=O)c1; test: as §4; details: Streptomyces sp. R61; method in brief: as §2
[27] = substrate: O=C(O)c1cccc(OC(=O)C2Cc3ccccc3N(Cc3ccccc3)C2=O)c1; test: as §4; details: Streptomyces sp. R61; method in brief: as §2
[28] = substrate: CN(Cc1ccccc1)C(=O)CC(=O)Oc1cccc(C(=O)O)c1; test: (§5) Ratio of Kcat to Km for Streptomyces R61 DD-peptidase; details: Streptomyces sp. R61; method in brief: as §2
[29] = substrate: CO[C@@H](C(=O)NCc1ccccc1)C(=O)Oc1cccc(C(=O)O)c1; test: as §5; details: Streptomyces sp. R61; method in brief: as §2
[30] = substrate: C[C@@H](C(=O)NCc1ccccc1)C(=O)Oc1cccc(C(=O)O)c1; test: as §5; details: Streptomyces sp. R61; method in brief: as §2
[31] = substrate: C[C@H](C(=O)NCc1ccccc1)C(=O)Oc1cccc(C(=O)O)c1; test: as §5; details: Streptomyces sp. R61; method in brief: as §2
[32] = substrate: O=C(CC(=O)N(Cc1ccccc1)Cc1ccccc1)Oc1cccc(C(=O)O)c1; test: as §5; details: Streptomyces sp. R61; method in brief: as §2
[33] = substrate: O=C(CC(=O)Oc1cccc(C(=O)O)c1)NCc1ccccc1; test: as §5; details: Streptomyces sp. R61; method in brief: as §2
[34] = substrate: O=C(O)c1cccc(OC(=O)C(Cc2ccccc2)C(=O)NCc2ccccc2)c1; test: as §5; details: Streptomyces sp. R61; method in brief: as §2
[35] = substrate: O=C(O)c1cccc(OC(=O)C2CCN(Cc3ccccc3)C2=O)c1; test: as §5; details: Streptomyces sp. R61; method in brief: as §2
[36] = substrate: O=C(O)c1cccc(OC(=O)C2Cc3ccccc3N(Cc3ccccc3)C2=O)c1; test: as §5; details: Streptomyces sp. R61; method in brief: as §2
[37] = substrate: CN(Cc1ccccc1)C(=O)CC(=O)Oc1cccc(C(=O)O)c1; test: (§6) Activity at Actinomadura R39 DD-peptidase by spectrophotometry; details: Actinomadura sp. R39; method in brief: as §2
[38] = substrate: CO[C@@H](C(=O)NCc1ccccc1)C(=O)Oc1cccc(C(=O)O)c1; test: as §6; details: Actinomadura sp. R39; method in brief: as §2
[39] = substrate: C[C@H](C(=O)NCc1ccccc1)C(=O)Oc1cccc(C(=O)O)c1; test: as §6; details: Actinomadura sp. R39; method in brief: as §2
[40] = substrate: O=C(O)c1cccc(OC(=O)C2CCN(Cc3ccccc3)C2=O)c1; test: as §6; details: Actinomadura sp. R39; method in brief: as §2
[41] = substrate: CN(Cc1ccccc1)C(=O)CC(=O)Oc1cccc(C(=O)O)c1; test: (§7) Ratio of Kcat to Km for Actinomadura R39 DD-peptidase; details: Actinomadura sp. R39; method in brief: as §2
[42] = substrate: CO[C@@H](C(=O)NCc1ccccc1)C(=O)Oc1cccc(C(=O)O)c1; test: as §7; details: Actinomadura sp. R39; method in brief: as §2
[43] = substrate: C[C@H](C(=O)NCc1ccccc1)C(=O)Oc1cccc(C(=O)O)c1; test: as §7; details: Actinomadura sp. R39; method in brief: as §2
[44] = substrate: O=C(CC(=O)Oc1cccc(C(=O)O)c1)NCc1ccccc1; test: as §7; details: Actinomadura sp. R39; method in brief: as §2
[45] = substrate: O=C(O)c1cccc(OC(=O)C2CCN(Cc3ccccc3)C2=O)c1; test: as §7; details: Actinomadura sp. R39; method in brief: as §2
[46] = substrate: O=C(O)c1cccc(OC(=O)C2Cc3ccccc3N(Cc3ccccc3)C2=O)c1; test: as §7; details: Actinomadura sp. R39; method in brief: as §2

B1: Beta-lactamase (Enterobacter cloacae), P05364 (protein)
chain: MMRKSLCCALLLGISCSALATPVSEKQLAEVVANTITPLMKAQSVPGMAVAVIYQGKPHYYTFGKADIAANKPVTPQTLFELGSISKTFTGVLGGDAIARGEISLDDAVTRYWPQLTGKQWQGIRMLDLATYTAGGLPLQVPDEVTDNASLLRFYQNWQPQWKPGTTRLYANASIGLFGALAVKPSGMPYEQAMTTRVLKPLKLDHTWINVPKAEEAHYAWGYRDGKAVRVSPGMLDAQAYGVKTNVQDMANWVMANMAPENVADASLKQGIALAQSRYWRIGSMYQGLGWEMLNWPVEANTVVEGSDSKVALAPLPVAEVNPPAPPVKASWVHKTGSTGGFGSYVAFIPEKQIGIVMLANTSYPNPARVEAAYHILEALQ
Km [1]: 700 µM | kcat [1]: 0.33 s⁻¹ | Km [2]: > 1000 µM | kcat [2]: > 7.4 s⁻¹ | Km [3]: > 1000 µM | kcat [3]: > 2.9 s⁻¹ | Km [4]: 2800 µM | kcat [4]: 6.6 s⁻¹ | Km [5]: 60 µM | kcat [5]: 1.17 s⁻¹ | Km [6]: 32 µM | kcat [6]: 0.25 s⁻¹ | Km [7]: 170 µM | kcat [7]: 41 s⁻¹ | Km [8]: 2.6 µM | kcat [8]: 0.05 s⁻¹ | Km [9]: 2500 µM | kcat [9]: 0.12 s⁻¹ | Km [10]: 1400 µM | kcat [10]: 0.41 s⁻¹ | kcat/Km [11]: 4.7 ×10² /s/M | kcat/Km [12]: 7.4 ×10³ /s/M | kcat/Km [13]: 2.9 ×10³ /s/M | kcat/Km [14]: 2.36 ×10³ /s/M | kcat/Km [15]: 2.13 ×10⁴ /s/M | kcat/Km [16]: 7.9 ×10³ /s/M | kcat/Km [17]: 2.45 ×10⁵ /s/M | kcat/Km [18]: 1.9 ×10⁴ /s/M | kcat/Km [19]: 50 M⁻¹ s⁻¹ | kcat/Km [20]: 290 M⁻¹ s⁻¹ | kcat/Km [21]: 45 M⁻¹ s⁻¹

B2: D-alanyl-D-alanine carboxypeptidase (Streptomyces sp. R61), P15555 (protein)
chain: MVSGTVGRGTALGAVLLALLAVPAQAGTAAAADLPAPDDTGLQAVLHTALSQGAPGAMVRVDDNGTIHQLSEGVADRATGRAITTTDRFRVGSVTKSFSAVVLLQLVDEGKLDLDASVNTYLPGLLPDDRITVRQVMSHRSGLYDYTNDMFAQTVPGFESVRNKVFSYQDLITLSLKHGVTNAPGAAYSYSNTNFVVAGMLIEKLTGHSVATEYQNRIFTPLNLTDTFYVHPDTVIPGTHANGYLTPDEAGGALVDSTEQTVSWAQSAGAVISSTQDLDTFFSALMSGQLMSAAQLAQMQQWTTVNSTQGYGLGLRRRDLSCGISVYGHTGTVQGYYTYAFASKDGKRSVTALANTSNNVNVLNTMARTLESAFCGKPTTAKLRSATSSATTVERHEDIAPGIARD
Km [22]: 280 µM | kcat [22]: 9.4 s⁻¹ | Km [23]: 90 µM | kcat [23]: 0.12 s⁻¹ | Km [24]: 320 µM | kcat [24]: 7.63 s⁻¹ | Km [25]: 104 µM | kcat [25]: 0.7 s⁻¹ | Km [26]: > 200 µM | kcat [26]: > 3.6 ×10⁻³ /s | Km [27]: > 200 µM | kcat [27]: > 4.2 ×10⁻³ /s | kcat/Km [28]: < 0.15 M⁻¹ s⁻¹ | kcat/Km [29]: 3.3 ×10⁴ /s/M | kcat/Km [30]: 1.31 ×10³ /s/M | kcat/Km [31]: 2.37 ×10⁴ /s/M | kcat/Km [32]: < 0.35 M⁻¹ s⁻¹ | kcat/Km [33]: 70 M⁻¹ s⁻¹ | kcat/Km [34]: < 0.2 M⁻¹ s⁻¹ | kcat/Km [35]: 17.8 M⁻¹ s⁻¹ | kcat/Km [36]: 21 M⁻¹ s⁻¹

B3: D-alanyl-D-alanine carboxypeptidase (Actinomadura sp. R39), P39045 (protein)
chain: MKQSSPEPLRPRRTGGRGGARRAAALVTIPLLPMTLLGASPALADASGARLTELREDIDAILEDPALEGAVSGVVVVDTATGEELYSRDGGEQLLPASNMKLFTAAAALEVLGADHSFGTEVAAESAPGRRGEVQDLYLVGRGDPTLSAEDLDAMAAEVAASGVRTVRGDLYADDTWFDSERLVDDWWPEDEPYAYSAQISALTVAHGERFDTGVTEVSVTPAAEGEPADVDLGAAEGYAELDNRAVTGAAGSANTLVIDRPVGTNTIAVTGSLPADAAPVTALRTVDEPAALAGHLFEEALESNGVTVKGDVGLGGVPADWQDAEVLADHTSAELSEILVPFMKFSNNGHAEMLVKSIGQETAGAGTWDAGLVGVEEALSGLGVDTAGLVLNDGSGLSRGNLVTADTVVDLLGQAGSAPWAQTWSASLPVAGESDPFVGGTLANRMRGTAAEGVVEAKTGTMSGVSALSGYVPGPEGELAFSIVNNGHSGPAPLAVQDAIAVRLAEYAGHQAPEGARMMRGPVQGSGELECSWVQAC
Km [37]: > 1000 µM | kcat [37]: > 3 ×10⁻³ /s | Km [38]: 53 µM | kcat [38]: 2.81 s⁻¹ | Km [39]: > 1000 µM | kcat [39]: > 0.73 s⁻¹ | Km [40]: > 1000 µM | kcat [40]: > 8 ×10⁻³ /s | kcat/Km [41]: 3 M⁻¹ s⁻¹ | kcat/Km [42]: 5 ×10⁴ /s/M | kcat/Km [43]: 7.28 ×10² /s/M | kcat/Km [44]: < 1.5 M⁻¹ s⁻¹ | kcat/Km [45]: 8 M⁻¹ s⁻¹ | kcat/Km [46]: < 20 M⁻¹ s⁻¹

Source: ChEMBL document CHEMBL1157679, “Substituted aryl malonamates as new serine beta-lactamase substrates: structure-activity studies” (Bioorg Med Chem, 2010)
